# Published values gathered from unrelated publications.
# Organism: Staphylococcus aureus
# Read-out: microbial growth
SMILES,technique,strain,time,setting,MIC
O=C(Nc1ccc(OC(F)(F)F)cc1)c1sccc1NCc1ccnc2ccccc12,,NCTC8325,,,> 30 µM
CC1=NN(CNC(=O)c2ccccn2)C(=O)C1=NNn1c(-c2ccccc2)nc2ccccc2c1=O,broth dilution,,24 h,,52 µM
CCCCCCC#Cc1cncc(-c2nnc(SCc3ccc(C#N)cc3)n2C)c1,,MRSA,,drug-resistant strain,≥ 20 µg/mL
CC(C)Oc1c(NC(=O)c2ccc(NC(=O)[C@H](CC(N)=O)NC(=O)c3ccc(NC(=O)c4ccc(C#N)cc4)cc3)cc2)ccc(C(=O)Nc2cc(C(=O)O)n(C)c2)c1O,,ATCC29213,,,64 µg/mL
O=C(Nc1ccc2c(c1)OC(F)(F)O2)NC12CC3CC(CC(C3)C1)C2,,NCTC8325,,,> 100 µM
C/C=C(\C)c1cc(O)c(C)c(OC(=O)c2c(C)cc(O)c(Cl)c2O)c1,broth dilution,745524,,,8 µg/mL
CC(C)n1nc(-c2ccc3oc(N)nc3c2)c2c(N)ncnc21,,NCTC8325,,,> 30 µM
O=C(O)c1cn(C2CC2)c2cc(N3CCNCC3)c(F)cc2c1=O,broth dilution,ATCC25923,,,0.49 µg/mL
Clc1ccc(Cn2c(-c3ccc(Cl)cc3)nc3ccccc32)cc1,broth dilution,ATCC29213 MSSA,,,8 µg/mL
OC(Cn1cncn1)(Cn1cncn1)c1ccc(F)cc1F,broth dilution,MB2865,,,> 128 µg/mL
Cc1ccc(C)n1-c1ccc(-c2nnc(S)s2)cc1,broth dilution,ATCC11632,18 h,,1 µg/mL
CC(C)Oc1c(N)ccc(C(=O)Nc2ccc(C(=O)N[C@@H](CC(N)=O)C(=O)Nc3ccc(C(=O)Nc4ccc(C(=O)Nc5ccc(C(=O)O)cc5)c(O)c4OC(C)C)cc3)cc2)c1O,,ATCC29213,,,> 64 µg/mL
CCCCCCCCCCCC(=O)Oc1c(C)c(O)c(C(=O)/C=C/c2ccccc2)c(OC)c1C,broth dilution,ATCC25923,,,5000 µg/mL
FC(F)(F)c1cc(-c2nnc(Sc3cc(Cl)nc(Sc4ccccc4)n3)[nH]2)cc(C(F)(F)F)c1,,83254,,,1.6 µM
O=C(Cc1cc(O)c(O)c(O)c1)NCCCCCCCC[P+](c1ccccc1)(c1ccccc1)c1ccccc1.[Br-],broth dilution,ATCC43300 MRSA,18 h,,> 32 µg/mL
CC(C)Oc1c(NC(=O)c2ccc(NC(=O)[C@H](CC(N)=O)NC(=O)c3ccc(NC(=O)C(C)Sc4ccc(C#N)cc4)cc3)cc2)ccc(C(=O)Nc2ccc(C(=O)O)cc2)c1O (some centres unmarked),,ATCC29213,,,> 64 µg/mL
C/C=C(\C)c1cc(OC(=O)c2c(O)c(C)c(O)c(Cl)c2/C(C)=C/C)c(C)c(O)c1C(=O)O,broth dilution,ATCC29213,,,64 µg/mL
O=[N+]([O-])c1cnc2ccc(F)cc2c1O,,,,,> 128 µg/mL
CCCCCCCC(=O)Oc1c(C)c(O)c(C(=O)/C=C/c2ccccc2)c(OC)c1C,broth dilution,ATCC25923,,,> 5000 µg/mL
CN[C@H](CC(C)C)C(=O)N[C@H]1C(=O)N[C@@H](CC(N)=O)C(=O)N[C@H]2C(=O)N[C@H]3C(=O)N[C@H](C(=O)N[C@H](C(=O)O)c4cc(O)cc(O)c4-c4cc3ccc4O)[C@H](O)c3ccc(c(Cl)c3)Oc3cc2cc(c3O[C@@H]2O[C@H](CO)[C@@H](O)[C@H](O)[C@H]2O[C@H]2C[C@](C)(N)[C@H](O)[C@H](C)O2)Oc2ccc(cc2Cl)[C@H]1O,broth dilution,ATCCBAA44,,,1 µg/mL
COc1cc(/C=N\NC(=O)c2ccc(Br)cc2)ccc1OC(=O)c1cccs1,,,,,> 128 µg/mL
C[C@@H](O)[C@H]1C(=O)N2C(C(=O)O)=C(S[C@H]3C[C@@H](C(=O)N4CC[C@H](NC(=O)CNC(=N)N)C4)N(C)C3)[C@H](C)[C@H]12,,MRSA,,,8 µg/mL
Clc1ccc(NCc2ccc(Oc3ccccn3)cc2)cc1,,,,,> 3.1 µg/mL
Cc1ccc2nc(-c3ccc(Cl)c(Cl)c3)n(Cc3ccccc3)c2c1,broth dilution,ATCC29213 MSSA,,,32 µg/mL
Cc1cc(Nc2cc(N3CCN(C)CC3)nc(/C=C/c3ccccc3)n2)n[nH]1,,NCTC8325,,,> 30 µM
C=CCn1c(-c2ccc([N+](=O)[O-])cc2)nc2ccccc21,broth dilution,ATCC29213 MSSA,,,32 µg/mL
O=C(O)CN1C(=O)/C(=C/c2ccc(-c3ccc(N(c4ccccc4)c4ccccc4)cc3)c3ccccc23)SC1=S,broth dilution,ATCC43300,,,1000 µg/mL
C=CC(=O)Nc1cccc(Sc2nc(Nc3ccc(N4CCN(C)CC4)cc3)ncc2Cl)c1,,NCTC8325,,,> 30 µM
O=C1NC(=S)S/C1=C\c1ccc(-c2ccc(N(c3ccccc3)c3ccccc3)cc2)cc1,broth dilution,ATCC6538,,,500 µg/mL
CC1(C)S[C@@H]2[C@H](NC(=O)[C@H](N)c3ccccc3)C(=O)N2[C@H]1C(=O)O,broth dilution,16339,,,64 µg/mL
CN(C)[C@@H]1C(O)=C(C(N)=O)C(=O)[C@@]2(O)C(O)=C3C(=O)c4c(O)cccc4[C@@](C)(O)[C@H]3C[C@@H]12,broth dilution,25923,,,0.15 µM
CC1(C)S[C@@H]2[C@H](NC(=O)COc3ccccc3)C(=O)N2[C@H]1C(=O)O,broth dilution,MRSA,18 h,clinical isolate,> 128 µg/mL
Cc1ccc(-n2nc(C(C)(C)C)cc2NC(=O)Nc2ccc(OCCN3CCOCC3)c3ccccc23)cc1,,NCTC8325,,,> 30 µM
CC(C)Oc1c(NC(=O)c2ccc(NC(=O)[C@H](CC(N)=O)NC(=O)c3ccc(NC(=O)c4ccc(C#N)cn4)cc3)cc2)ccc(C(=O)Nc2ccc(C(=O)O)cc2)c1O,,ATCC29213,,,≤ 0.03 µg/mL
C#CCCC1(CC(=O)NC(C)C)N=N1,,NCTC8325,,,> 100 µM
Cc1ccc2nc(-c3ccccc3Cl)[nH]c2c1,broth dilution,ATCC29213 MSSA,,,64 µg/mL
CN[C@H](CC(C)C)C(=O)N[C@H]1C(=O)N[C@@H](CC(N)=O)C(=O)N[C@H]2C(=O)N[C@H]3C(=O)N[C@H](C(=O)N[C@H](C(=O)O)c4cc(O)cc(O)c4-c4cc3ccc4O)[C@H](O)c3ccc(c(Cl)c3)Oc3cc2cc(c3O[C@@H]2O[C@H](CO)[C@@H](O)[C@H](O)[C@H]2O[C@H]2C[C@](C)(N)[C@H](O)[C@H](C)O2)Oc2ccc(cc2Cl)[C@H]1O,broth dilution,16162,,,0.5 µg/mL
Clc1ccc(-c2nc3ccccc3[nH]2)cc1,broth dilution,ATCC29213 MSSA,,,64 µg/mL
COc1ccc(-c2ccc3c(N4CCOCC4)nc(N4C[C@@H](C)O[C@@H](C)C4)nc3n2)cc1CO,,NCTC8325,,,> 30 µM
COc1cccc(-c2nc3ccccc3[nH]2)c1,broth dilution,ATCC29213 MSSA,,,256 µg/mL
O=C(O)CN1C(=O)/C(=C/c2ccc(-c3ccc(N(c4ccccc4)c4ccccc4)cc3)cc2)SC1=S,broth dilution,ATCC43300,,,3.9 µg/mL
